Measured values from ChEMBL document CHEMBL2331250, “Synthesis of an MIF-1 analogue containing enantiopure (S)-α-trifluoromethyl-proline and biological evaluation on nociception” (Eur J Med Chem, 2013).
Activity calls are given as the source filed them. Residues, ends and D or L forms follow the SMILES beside them.

How the values were obtained:
Type in all cases: functional, organism-based
[1] = system: Rattus norvegicus; test: Analgesic activity in Wistar rats assessed as increase in latency of response to pain at 1 mg/kg, ip treated 20 mins after 1 mg/kg, ip NO donor, L-arginine challenge measured after 15 to 45 mins by hot plate test
Procedure, shortened: (§1)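 Male Wistar rats (180–200 g), 12 h light/dark cycle, food and water ad libitum, tested 09.00–12.00, five rats per group. Peptide given i.p. in sterile 0.9% saline. Pretreatment agents (naloxone or L-Arg at 1 mg/kg, L-NAME at 10 mg/kg, i.p.) were given 20 min before the peptide. Readings began 15 min after peptide injection. Hot plate at 55 ± 0.5 °C; latency measured to first paw licking or jump; 30 s cut-off. Mean ± S.E.M., ANOVA, P < 0.05.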

[2] = system: Rattus norvegicus; test: Analgesic activity in Wistar rats assessed as increase in latency of response to pain at 1 mg/kg, ip treated 20 mins after 10 mg/kg, ip NOS inhibitor, L-NAME challenge measured after 15 to 45 mins by hot plate test; procedure, shortened: as §1
[3] = system: Rattus norvegicus; test: Analgesic activity in Wistar rats assessed as increase in mechanical nociceptive threshold at 1 mg/kg, ip treated 20 mins after 1 mg/kg, ip NO donor, L-arginine challenge measured after 15 to 45 mins by paw pressure test
Procedure, shortened: (§2)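 Male Wistar rats (180–200 g), five per group, tested 09.00–12.00. Peptide given i.p. in sterile 0.9% saline. Pretreatment agents (naloxone or L-Arg at 1 mg/kg, L-NAME at 10 mg/kg, i.p.) were given 20 min before the peptide. Readings began 15 min after peptide injection. Randall-Selitto analgesimeter applied pressure to the hind paw; threshold was the pressure (g) eliciting squeak or struggle; 500 g cut-off. Mean ± S.E.M., ANOVA.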

[4] = system: Rattus norvegicus; test: Analgesic activity in Wistar rats assessed as increase in mechanical nociceptive threshold at 1 mg/kg, ip treated 20 mins after 10 mg/kg, ip NOS inhibitor, L-NAME challenge measured after 15 to 45 mins by paw pressure test; procedure, shortened: as §2
[5] = system: Rattus norvegicus; test: Analgesic activity in Wistar rats assessed as increase in latency of response to pain at 1 mg/kg, ip treated 20 mins after 1 mg/kg, ip […] opiate receptor antagonist, naloxone challenge measured after 15 to 30 mins by hot plate test; procedure, shortened: as §1
[6] = system: Rattus norvegicus; test: Analgesic activity in Wistar rats assessed as increase in mechanical nociceptive threshold at 1 mg/kg, ip treated 20 mins after 1 mg/kg, ip […] opiate receptor antagonist, naloxone challenge measured after 15 to 30 mins by paw pressure test; procedure, shortened: as §2
[7] = system: Rattus norvegicus; test: Analgesic activity in Wistar rats assessed as increase in latency of response to pain at 1 mg/kg, ip measured after 15 to 45 mins by hot plate test; parameters: dose 1 mg/kg; procedure, shortened: as §1
[8] = system: Rattus norvegicus; test: Analgesic activity in Wistar rats assessed as increase in mechanical nociceptive threshold at 1 mg/kg, ip measured after 15 to 30 mins by paw pressure test; parameters: dose 1 mg/kg; procedure, shortened: as §2
[9] = system: Rattus norvegicus; test: Analgesic activity in Wistar rats assessed as increase in latency of response to pain at 1 mg/kg, ip measured after 15 mins by hot plate test; parameters: dose 1 mg/kg; procedure, shortened: as §1
[10] = system: Rattus norvegicus; test: Analgesic activity in Wistar rats assessed as increase in mechanical nociceptive threshold at 1 mg/kg, ip measured after 15 mins by paw pressure test; parameters: dose 1 mg/kg; procedure, shortened: as §2

Q: What does the source list for `CC(C)C[C@H](NC(=O)[C@]1(C(F)(F)F)CCCN1)C(=O)NCC(N)=O`?
A: Activity [1]: inactive; Activity [2]: inactive; Activity [3]: inactive; Activity [4]: inactive; Activity [5]: inactive; Activity [6]: inactive; Activity [7]: inactive; Activity [8]: Active

Q: What does the source list for `CC(C)C[C@H](NC(=O)[C@@H]1CCCN1)C(=O)NCC(N)=O` (H-Pro-Leu-Gly-NH2)?
A: Activity [1]: inactive; Activity [2]: inactive; Activity [3]: inactive; Activity [4]: inactive; Activity [5]: inactive; Activity [6]: inactive; Activity [9]: Active; Activity [10]: inactive
